Calls of active or inactive are those of the source.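 Rule for the calls: active = peak block of the KCNQ2 potassium channel above 30% at any tested dose, with a fitted dose response curve; inactive = no channel block at any dose, or no curve.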
target: Potassium voltage-gated channel subfamily KQT member 2 (Rattus norvegicus) (UniProt O88943); experiment: rat KCNQ2 channel inhibition, SAR follow-up, selectivity assay for KCNK9 inhibitor project, cell-based, FluxOR thallium flux, CRC (AID 588761); details: KCNQ2-expressing cells; series mostly up to 30 µM
Sequence (O88943 whole entry, looked up): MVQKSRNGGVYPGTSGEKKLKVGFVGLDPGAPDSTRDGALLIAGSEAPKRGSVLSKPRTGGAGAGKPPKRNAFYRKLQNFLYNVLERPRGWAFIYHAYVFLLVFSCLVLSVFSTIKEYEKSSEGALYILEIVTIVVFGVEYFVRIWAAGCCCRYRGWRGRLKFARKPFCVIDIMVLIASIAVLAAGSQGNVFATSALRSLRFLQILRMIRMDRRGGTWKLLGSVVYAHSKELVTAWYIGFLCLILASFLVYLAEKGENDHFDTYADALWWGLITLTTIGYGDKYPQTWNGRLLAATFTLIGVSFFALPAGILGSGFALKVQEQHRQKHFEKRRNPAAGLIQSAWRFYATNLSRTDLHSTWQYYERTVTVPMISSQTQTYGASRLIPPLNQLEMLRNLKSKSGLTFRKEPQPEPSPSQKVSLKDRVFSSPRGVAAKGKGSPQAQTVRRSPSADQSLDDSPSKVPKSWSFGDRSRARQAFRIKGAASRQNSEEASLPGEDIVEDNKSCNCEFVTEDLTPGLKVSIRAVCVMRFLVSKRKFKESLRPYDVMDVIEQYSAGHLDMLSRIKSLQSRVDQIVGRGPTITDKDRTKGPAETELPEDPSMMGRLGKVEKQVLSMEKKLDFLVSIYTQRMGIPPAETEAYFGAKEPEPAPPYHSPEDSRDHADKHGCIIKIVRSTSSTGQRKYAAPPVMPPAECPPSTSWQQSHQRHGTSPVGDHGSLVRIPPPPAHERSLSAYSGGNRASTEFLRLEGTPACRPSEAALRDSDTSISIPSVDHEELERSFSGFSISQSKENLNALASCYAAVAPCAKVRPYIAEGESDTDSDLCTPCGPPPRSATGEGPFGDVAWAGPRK
Summary of the method: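 Repeats: ≥2 replicates | Test system: KCNQ2-expressing CHO cells | Detection: FluxOR thallium flux, kinetic imaging, 10 s baseline, 110 s post-stimulus | Probe or stimulus: Tl+/K+ stimulus (5x stock 7 mM Tl2SO4, 25 mM K2SO4) | Schedule: Dye 90 min RT, compound 20 min RT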

Row | Structure (SMILES) | outcome
1 | Cc1cccc(NC(=O)c2cccc(NC(=O)c3ccccc3)c2)c1 | inactive
2 | Cc1cccc(C(=O)Nc2cccc(C(=O)Nc3ccccc3)c2)c1 | inactive
3 | Cc1cccc(C(=O)Nc2ccc(C(=O)Nc3ccccc3)cc2)c1 | inactive
4 | Cc1cccc(NC(=O)c2ccccc2NC(=O)c2ccccc2)c1 | inactive
5 | Cc1cccc(C(=O)Nc2ccccc2C(=O)Nc2ccccc2)c1 | inactive

— PubChem BioAssay AID588761 (Johns Hopkins Ion Channel Center, 2011)
